Assay results: ChEMBL document CHEMBL3046176, “Synthesis, crystal structure, and biological activities of 2-cyanoacrylates containing furan or tetrahydrofuran moieties” (2007)

Columns and labels:
Format in all cases: functional
Cladosporium cucumerinum = experiment: Antifungal activity against Cladosporium cucumerinum assessed as inhibition of mycelium growth at 50 mg/L at 26 degC measured after 72 hr
How it was run: (§1)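 Mycelium growth assay on agar. 1 mL test solution (50 mg/L) was poured into a 9 cm plate with 9 mL agar medium. Controls used sterile water in its place. A 4 mm plug from the margin of an actively growing colony was placed in the centre and incubated at 26 °C. Hyphal diameter was measured over 72 h, in triplicate. Inhibition % = (control diameter − treated diameter)/control diameter.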

Mycosphaerella arachidis = experiment: Antifungal activity against Mycosphaerella arachidis assessed as inhibition of mycelium growth at 50 mg/L at 26 degC measured after 72 hr; how it was run: as §1
[1] = test system: Botryosphaeria berengeriana; experiment: Antifungal activity against Botryosphaeria berengeriana assessed as inhibition of mycelium growth at 50 mg/L at 26 degC measured after 72 hr; how it was run: as §1
Alternaria solani = experiment: Antifungal activity against Alternaria solani assessed as inhibition of mycelium growth at 50 mg/L at 26 degC measured after 72 hr; how it was run: as §1
Fusarium graminearum = experiment: Antifungal activity against Fusarium graminearum assessed as inhibition of mycelium growth at 50 mg/L at 26 degC measured after 72 hr
How it was run: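 Mycelium growth test on agar plates: 1 mL test solution (50 mg/L) mixed with 9 mL agar medium; sterile water in place of test solution for controls. 4 mm inocula cut from margins of actively growing colonies, placed at plate centre, incubated at 26 °C; mycelium diameter measured over 72 h. Inhibition % from mean hyphal diameter against control. Triplicate.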

Cucumis sativus = experiment: Plant growth regulatory activity in Cucumis sativus (cucumber) seed assessed as number of root at 10 mg/L at 26 degC measured after 5 days
How it was run: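 Cucumber seeds were incubated at 26 °C in the dark for 72 h, then 10 cotyledons were excised and treated. Incubation continued at 26 °C in the dark for 5 days. Roots were counted, with water-only controls, in triplicate.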

Digitaria sanguinalis [2] = experiment: Herbicidal activity against hairy crabgrass Digitaria sanguinalis (hairy crabgrass) assessed as herbicidal damage at 1.5 kg/ha measured after preemergence treatment; conditions: pre-emergence
How it was run: (§2)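 Seeds were sown in 6 cm boxes of artificial mixed soil, covered with plastic film until emergence, and grown in a greenhouse. Sprays were applied right after sowing (preemergence) or after the first true leaf expanded (postemergence). Controls received the same amount of water/DMF/Tween 20. Above-ground fresh weight was taken 10 days after treatment, in triplicate, as % damage versus control.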

Medicago sativa [3] = experiment: Herbicidal activity against Medicago sativa (alfalfa) assessed as herbicidal damage at 1.5 kg/ha measured after preemergence treatment; conditions: pre-emergence; how it was run: as §2
Amaranthus retroflexus [4] = experiment: Herbicidal activity against Amaranthus retroflexus assessed as herbicidal damage at 1.5 kg/ha measured after preemergence treatment; conditions: pre-emergence; how it was run: as §2
Brassica napus [5] = experiment: Herbicidal activity against rape Brassica napus (oilseed rape) assessed as herbicidal damage at 1.5 kg/ha measured after preemergence treatment; conditions: pre-emergence; how it was run: as §2
Digitaria sanguinalis [6] = experiment: Herbicidal activity against hairy crabgrass Digitaria sanguinalis (hairy crabgrass) assessed as herbicidal damage at 1.5 kg/ha measured after postemergence treatment; conditions: post-emergence; how it was run: as §2
Medicago sativa [7] = experiment: Herbicidal activity against Medicago sativa (alfalfa) assessed as herbicidal damage at 1.5 kg/ha measured after postemergence treatment; conditions: post-emergence; how it was run: as §2
Amaranthus retroflexus [8] = experiment: Herbicidal activity against Amaranthus retroflexus assessed as herbicidal damage at 1.5 kg/ha measured after postemergence treatment; conditions: post-emergence; how it was run: as §2
Brassica napus [9] = experiment: Herbicidal activity against rape Brassica napus (oilseed rape) assessed as herbicidal damage at 1.5 kg/ha measured after postemergence treatment; conditions: post-emergence; how it was run: as §2
Tobacco mosaic virus = experiment: Antiviral activity against Tobacco mosaic virus (TMV) inoculated in fresh tobacco leaf at 100 mg/L by half-leaf method
How it was run: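 Half-leaf method on tobacco leaves at the 5-6 growth stage. Leaves were inoculated with TMV by juice-leaf rubbing at 5.88 × 10-2 µg/mL and cut along the main vein. One half was immersed in test solution and the other in double distilled water for 20 min, then cultured at 25 °C for 72 h, in triplicate. Inhibition = 100(CK − A)/CK, from average lesion counts.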

Compound	inhibition at 50 µg/mL (Cladosporium cucumerinum)	inhibition at 50 µg/mL (Mycosphaerella arachidis)	inhibition at 50 µg/mL [1]	inhibition at 50 µg/mL (Alternaria solani)	inhibition at 50 µg/mL (Fusarium graminearum)	Activity (Cucumis sativus)	inhibition at 1500 g/ha (Digitaria sanguinalis [2])	inhibition at 1500 g/ha (Medicago sativa [3])	inhibition at 1500 g/ha (Amaranthus retroflexus [4])	inhibition at 1500 g/ha (Brassica napus [5])	inhibition at 1500 g/ha (Digitaria sanguinalis [6])	inhibition at 1500 g/ha (Medicago sativa [7])	inhibition at 1500 g/ha (Amaranthus retroflexus [8])	inhibition at 1500 g/ha (Brassica napus [9])	Activity (Tobacco mosaic virus)
CCOCCOC(=O)/C(C#N)=C(/C)NCC1CCOC1 (configuration not stated)	18.4%	12.5%	27.3%	35.7%	0%	-6.6%	31.4%	7.5%	12.6%	0%	0%	5.4%	29.5%	52.3%	–
CCOCCOC(=O)/C(C#N)=C(/CC)NCC1CCOC1 (configuration not stated)	7.9%	39.3%	9.1%	17.9%	20%	41.5%	0%	6%	4.2%	34.1%	11.1%	25.7%	51.6%	68%	7.2%
CCC/C(NCC1CCOC1)=C(\C#N)C(=O)OCCOCC (configuration not stated)	21.1%	41.1%	27.3%	10.7%	0%	5.4%	0%	0%	9.5%	0%	1%	11.4%	8.1%	58.8%	9.4%
CCOCCOC(=O)/C(C#N)=C(/NCc1ccoc1)SC	13.2%	12.5%	9.1%	3.6%	36.7%	14.4%	0%	16.5%	8.4%	0%	5.1%	31.1%	28.8%	30.8%	8%
CCOCCOC(=O)/C(C#N)=C(/C)NCc1ccoc1	36.8%	44.6%	13.6%	0%	33.3%	-18.6%	22.8%	6.8%	21.1%	0%	0%	20.4%	37.1%	49.8%	–
CCOCCOC(=O)/C(C#N)=C(/CC)NCc1ccoc1	26.3%	35.7%	4.5%	10.7%	33.3%	23.4%	0%	2.3%	11.6%	0%	0%	0%	23.3%	33.8%	–
CCC/C(NCc1ccoc1)=C(\C#N)C(=O)OCCOCC	21.1%	12.5%	31.8%	25%	16.7%	-6.6%	35.7%	4.5%	0%	0%	0%	31.1%	14.3%	25.2%	0%
CCOCCOC(=O)/C(C#N)=C(/NCc1ccc(Cl)nc1)SC	0%	21.4%	22.7%	7.1%	6.7%	-3.6%	18.6%	1.5%	13.7%	68.9%	89.9%	41.3%	100%	100%	18.3%
